Measurements as given in ChEMBL document CHEMBL3525967, “In vitro glucuronidation of the antibacterial triclocarban and its oxidative metabolites” (Drug Metab Dispos, 2012).

Tests used:
[1] = Drug metabolism in B6C3F1 mouse liver microsomes after 30 mins by LC-ESI-MS analysis; type: ADME
In short: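 2'-OH-TCC at 0.2, 0.5, 1, 2, 3, 5, 10 and 50 µM incubated with liver microsomes (alamethicin, MgCl2, saccharolactone, UDPGA; 37 °C), sampled at 5, 10, 15 and 30 min. Samples ≥5 µM diluted 1:9 in ACN; LC-ESI-MS. KM and vmax fitted from rate vs concentration; intrinsic clearance derived from these; mean and SD of three.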

[2] = Drug excretion in Sprague-Dawley rat urine assessed as 6-O-glucuronide-triclocarban formation at 1 mg/kg, po by LC-MS analysis; type: ADME, organism-based; parameters: dose 1 mg/kg, route oral; details: in vivo
[3] = Drug excretion in Swiss webster mouse urine assessed as N'-glucuronide-triclocarban formation at 5 mg/kg, po by LC-MS analysis; type: ADME, organism-based; parameters: dose 5 mg/kg, route oral; details: in vivo
In short: (§1)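 Mice were housed two per metabolic cage, with blank urine collected over the 24 h before dosing. TCC was given by oral gavage as a 1 mg/mL solution in 20/80 DMSO/PEG400 (v/v) at 5 mg/kg. Urine was collected at 0-24 h and 24-48 h and analysed by online LC-MS. Values are the mean of two independent experiments.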

[4] = Drug excretion in Sprague-Dawley rat urine assessed as N'-glucuronide-triclocarban formation at 1 mg/kg, po by LC-MS analysis; type: ADME, organism-based; parameters: dose 1 mg/kg, route oral; details: in vivo
[5] = molecular target: T1, UDP-glucuronosyltransferase 1A7 (Homo sapiens, UniProt Q9HAW7); assay: Drug metabolism assessed as human UGT1A7-mediated N-glucuronide-triclocarban formation expressed in baculovirus infected insect sf9 cells incubated for 5 mins prior to UDPGA addition measured after 5 to 30 mins by LC-UV analysis; type: ADME
T1 sequence (Q9HAW7 whole entry): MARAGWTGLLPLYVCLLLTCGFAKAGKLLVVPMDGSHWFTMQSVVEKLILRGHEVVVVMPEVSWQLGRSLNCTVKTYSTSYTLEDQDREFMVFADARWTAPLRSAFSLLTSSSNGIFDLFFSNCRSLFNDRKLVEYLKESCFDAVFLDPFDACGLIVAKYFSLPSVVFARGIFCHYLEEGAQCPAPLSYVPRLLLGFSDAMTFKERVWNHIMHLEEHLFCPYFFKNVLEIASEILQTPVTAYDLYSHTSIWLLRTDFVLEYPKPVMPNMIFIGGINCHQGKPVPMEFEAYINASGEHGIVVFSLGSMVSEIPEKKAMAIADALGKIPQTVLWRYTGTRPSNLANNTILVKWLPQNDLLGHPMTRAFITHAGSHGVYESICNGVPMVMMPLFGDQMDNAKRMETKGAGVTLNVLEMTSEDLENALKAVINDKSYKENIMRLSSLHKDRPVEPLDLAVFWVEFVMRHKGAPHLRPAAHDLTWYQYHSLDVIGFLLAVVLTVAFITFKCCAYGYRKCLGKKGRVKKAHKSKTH
In short: (§2)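 Microsomes or UGT Supersomes (5 µg protein) were held 15 min on ice with alamethicin in 100 mM potassium phosphate pH 7.4. TCC was added at 10 µM (2% DMSO) with 10 mM MgCl2 and 10 mM saccharolactone, pre-warmed 5 min at 37 °C, then started with UDPGA. Samples at 5, 10, 15 and 30 min were quenched in ACN. Product was read by LC-UV at 265 nm; rate came from regression over time, three incubations.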

[6] = Drug excretion in Swiss webster mouse urine assessed as 6-O-glucuronide-triclocarban formation at 5 mg/kg, po by LC-MS analysis; type: ADME, organism-based; parameters: dose 5 mg/kg, route oral; details: in vivo; in short: as §1
[7] = molecular target: T2, UDP-glucuronosyltransferase 1A1 (Homo sapiens, UniProt P22309); assay: Drug metabolism assessed as human UGT1A1-mediated N'-glucuronide-triclocarban formation expressed in baculovirus infected insect sf9 cells incubated for 5 mins prior to UDPGA addition measured after 5 to 30 mins by LC-UV analysis; type: ADME; in short: as §2
T2 sequence (P22309 whole entry): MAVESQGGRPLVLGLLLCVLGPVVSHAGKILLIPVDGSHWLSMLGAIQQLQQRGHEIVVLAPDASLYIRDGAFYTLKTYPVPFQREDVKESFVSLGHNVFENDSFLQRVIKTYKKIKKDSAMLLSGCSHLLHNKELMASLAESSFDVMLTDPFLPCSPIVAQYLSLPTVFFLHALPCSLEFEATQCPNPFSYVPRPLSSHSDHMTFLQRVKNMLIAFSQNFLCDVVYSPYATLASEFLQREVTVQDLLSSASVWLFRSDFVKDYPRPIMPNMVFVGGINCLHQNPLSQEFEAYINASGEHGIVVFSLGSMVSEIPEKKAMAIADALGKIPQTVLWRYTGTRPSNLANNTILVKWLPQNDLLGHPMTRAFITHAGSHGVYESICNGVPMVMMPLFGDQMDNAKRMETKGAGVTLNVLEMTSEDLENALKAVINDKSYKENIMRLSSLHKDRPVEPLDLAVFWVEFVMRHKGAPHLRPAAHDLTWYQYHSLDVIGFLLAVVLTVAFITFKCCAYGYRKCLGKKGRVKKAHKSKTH

[8] = Inhibition of human recombinant soluble epoxide hydrolase using CMNPC as substrate
[9] = molecular target: T3, UDP-glucuronosyltransferase 1A4 (Homo sapiens, UniProt P22310); assay: Drug metabolism assessed as human UGT1A4-mediated N-glucuronide-triclocarban formation expressed in baculovirus infected insect sf9 cells incubated for 5 mins prior to UDPGA addition measured after 5 to 30 mins by LC-UV analysis; type: ADME; in short: as §2
T3 sequence (P22310 whole entry): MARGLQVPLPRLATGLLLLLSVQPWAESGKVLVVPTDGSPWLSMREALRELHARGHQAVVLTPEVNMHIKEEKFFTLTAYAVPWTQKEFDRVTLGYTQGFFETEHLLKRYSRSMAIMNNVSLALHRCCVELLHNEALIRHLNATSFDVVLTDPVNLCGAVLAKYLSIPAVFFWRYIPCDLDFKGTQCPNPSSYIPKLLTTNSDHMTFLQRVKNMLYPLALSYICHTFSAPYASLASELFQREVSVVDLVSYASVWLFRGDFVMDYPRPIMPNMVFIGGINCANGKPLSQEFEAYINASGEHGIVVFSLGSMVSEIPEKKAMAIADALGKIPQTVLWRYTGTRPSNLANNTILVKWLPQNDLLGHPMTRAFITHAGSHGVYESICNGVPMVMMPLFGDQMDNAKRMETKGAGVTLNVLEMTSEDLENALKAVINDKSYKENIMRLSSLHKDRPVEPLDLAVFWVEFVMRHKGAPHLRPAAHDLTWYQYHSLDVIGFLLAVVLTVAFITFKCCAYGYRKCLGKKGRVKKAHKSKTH

[10] = Drug metabolism in human kidney microsomes assessed as N-glucuronide-triclocarban formation incubated for 5 mins prior to UDPGA addition measured after 5 to 30 mins by LC-UV analysis; type: ADME
In short: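 Pooled human kidney or liver microsomes (liver: 25 mixed-gender donors), 5 µg protein, in 200 µL 100 mM potassium phosphate pH 7.4. Alamethicin pre-treated on ice 15 min. Final 10 µM TCC (2% DMSO), with 10 mM MgCl2 and 10 mM saccharolactone, preincubated 5 min at 37 °C. Started with UDPGA (20 mM stock). Sampled at 5, 10, 15 and 30 min into ACN containing 1 µM DCC internal standard.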

Row | Km at 0.5 h ([1]; B6C3F1, mouse, liver microsomes) [µM] | Vmax ([1]; mouse, microsomes, 0.5 h) [nmol/min/mg] | SMILES | Drug excretion [2] | Drug excretion [3] | Drug excretion [4] | Drug metabolism [5] | Drug excretion [6] | Drug metabolism [7] | IC50 [8] [nM] | Drug metabolism [9] | Drug metabolism [10]
1 | 2.46 | 1.45 | O=C(Nc1ccc(Cl)c(Cl)c1)Nc1ccc(Cl)cc1O | – | – | – | – | – | – | – | – | –
2 | – | – | O=C(Nc1ccc(Cl)cc1)Nc1ccc(Cl)c(Cl)c1 [TRICLOCARBAN] | metabolite_detected | metabolite_detected | metabolite_not_detected | metabolite_not_detected | metabolite_detected | metabolite_not_detected | 24 | metabolite_not_detected | metabolite_not_detected
